CAL PDZ FP-1: human CAL PDZ-peptide interaction inhibition | purified CAL PDZ, TMR-peptide fluorescence polarization, 1 h | 330,000 compounds, 0.02% hits | inhibition, % at 20 µM | AID 504414 | Q9HD26;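 active means highest replicate inhibition of at least 40%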
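Test system: tagged CAL PDZ domain / Buffer or medium: sodium phosphate/NaCl buffer pH 7.4 with TCEP, IgG, Thesit / Reagent: TMR-labelled reporter peptide T*-PRC34 bound in PDZ groove / Compound dosing: single point, 20 µM / Schedule: 1 h incubation at room temperature before polarization reading / Technique: fluorescence polarization (mP) / Benchmarks: unlabelled peptide, DMSO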
ERAP1 HTS inh: inhibitors of human ERAP1 aminopeptidase; recombinant ERAP1, Leu-AMC fluorescence, 60 min; inhibition, % at 10.7 µM; AID 652197; 340,000 compounds, 0.15% hits;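 active means mean replicate inhibition of at least 30%, or all replicates individually reaching that 30% level; inactive means mean below 30% and not every replicate reaching it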
S100A4 inh HTS: inhibitors of human S100A4 binding to myosin IIA peptide. inhibition, % at 10.7 µM. AID 652163. S100A4/TAMRA-MyoIIA peptide fluorescence polarization. P26447. 360,000 compounds, 0.14% hits;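 active means mean inhibition of at least 70% across replicates, with every replicate also reaching that level; inconclusive means mean inhibition reaches 70% but some replicates fall short; inactive means mean inhibition below 70%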
Target sequence (P26447 whole entry, looked up): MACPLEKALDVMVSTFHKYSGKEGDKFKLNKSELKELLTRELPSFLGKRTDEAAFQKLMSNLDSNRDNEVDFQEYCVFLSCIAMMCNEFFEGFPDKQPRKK
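Test system – S100A4 monomer (human) · Compound – single-point compound testing · Schedule – 5 min incubation before reading · Probe or stimulus – TAMRA-labelled myosin IIA heavy-chain peptide probe, 5 nM · Benchmarks – neutral control DMSO, positive control TFP · Medium – Calcium-containing HEPES buffer, pH 7.2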
DENV2 CPE: protects cells from dengue virus 2 cytopathic effect | 350,000 compounds, 1.7% hits | AID 651640 | DENV2-infected cells, cytopathic effect rescue, plate reader | CPE inhibition, % at 9.99 µM; in the data active means CPE inhibition above about 20%, passing the limit was not always enough; inconclusive means no clear call, values can overlap the other calls; tested in BHK-21 cells
CAL PDZ FP-2: inhibitors of human CAL PDZ peptide binding | purified CAL PDZ, TMR-peptide fluorescence polarization, 1 h | inhibition, % at 24.9 µM | 300,000 compounds, 0.92% hits | AID 602252;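 active means mean inhibition of at least 30% with at least half of replicates also reaching 30%; inconclusive means no clear call, values can overlap the other calls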
SIRT5 block: sirtuin-5 (human) deacylase inhibition; Purified SirT5, succinyl-peptide AMC, trypsin-coupled fluorescence; inhibition, % at 15 µM; 330,000 compounds, 1.1% hits; in the data active means inhibition above about 15%; inconclusive means no clear call, values can overlap the other calls
Target sequence (Q9NXA8 whole entry, looked up): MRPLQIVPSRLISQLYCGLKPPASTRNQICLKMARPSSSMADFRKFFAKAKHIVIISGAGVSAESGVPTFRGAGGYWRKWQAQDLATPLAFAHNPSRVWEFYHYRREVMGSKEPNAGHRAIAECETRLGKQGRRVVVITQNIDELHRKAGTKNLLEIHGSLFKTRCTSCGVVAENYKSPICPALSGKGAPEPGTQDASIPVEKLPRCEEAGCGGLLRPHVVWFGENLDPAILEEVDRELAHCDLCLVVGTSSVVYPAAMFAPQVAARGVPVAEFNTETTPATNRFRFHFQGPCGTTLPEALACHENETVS
Hits are given with their value; i = inactive; ? = inconclusive; nt = no result shown; ! = not confirmed by another sample. An excerpt weighted towards active compounds, which were near 2.9% of everything screened.

SMILES	CAL PDZ FP-1	ERAP1 HTS inh	S100A4 inh HTS	DENV2 CPE	CAL PDZ FP-2	SIRT5 block
C[N+]1(CC(=O)OCCCc2ccccc2)CCCC1	i	77	i	i	i	i
COc1ccc(NC(=O)Nc2ccc3c(c2)C(=O)N([C@@H](C)CO)C[C@H](C)[C@H](CN(C)C(=O)Nc2ccc4c(c2)OCO4)OCCCC[C@@H](C)O3)cc1	nt	i	i	i	nt	i
C[C@H](CO)N1C[C@H](C)[C@@H](CN(C)C)Oc2c(NC(=O)C3CCOCC3)cccc2C1=O	nt	i	i	40	nt	i
C[C@H]1CN([C@@H](C)CO)C(=O)Cc2cc(NC(=O)Nc3cccc4ccccc34)ccc2O[C@H]1CN(C)Cc1ccc(C(=O)O)cc1	nt	i	i	i	nt	i
OC[C@@H]1[C@@H](c2ccccc2)C2(CN(Cc3nccs3)C2)N1Cc1ccncc1	nt	i	i	i	nt	16
O=C(O)C[C@H]1C[C@H]2c3cc(NC(=O)NC4CCCC4)ccc3O[C@H]2[C@H](CO)O1	nt	i	i	36	nt	i
C[C@@H]1CN([C@H](C)CO)C(=O)c2cccc(NS(=O)(=O)c3cn(C)cn3)c2O[C@H]1CN(C)Cc1ccc(C(=O)Nc2ccccc2N)cc1	nt	i	i	i	nt	i
CO[C@@H](CN(C)Cc1cc(F)ccc1F)[C@H](C)CN([C@@H](C)CO)S(=O)(=O)c1ccc(Cl)cc1	nt	i	i	i	nt	nt
C[C@H]1CN([C@@H](C)CO)C(=O)c2cccc(NC(=O)C3CC3)c2O[C@@H]1CN(C)C(=O)Nc1ccc2c(c1)OCO2	nt	i	i	i	nt	i
C[C@H]1CN([C@@H](C)CO)S(=O)(=O)c2ccc(Br)cc2O[C@@H]1CN(C)S(=O)(=O)c1ccccc1F	nt	i	i	36!	nt	i
CC(C)NC(=O)N(C)C[C@@H]1Oc2cc(C3=CCCC3)ccc2S(=O)(=O)N([C@H](C)CO)C[C@@H]1C	nt	i	i	46.7	nt	i
Cc1noc(C)c1NC(=O)N(C)C[C@@H]1OCCCC[C@H](C)Oc2ccc(NC(=O)C3CCCCC3)cc2C(=O)N([C@@H](C)CO)C[C@H]1C	nt	i	i	?	nt	i
O=C(NC[C@H]1CC[C@@H]2[C@@H](CN2Cc2ccccc2F)O1)C1CC1	nt	i	i	i	nt	i
CCn1c2c(n(C(C)=O)c1=O)C[C@@H](c1ccccc1)[C@@H](C)[C@@H](C(=O)N1CCCC1)C2	nt	i	i	49.7	nt	nt
C[C@H](CO)N1C[C@H](C)[C@@H](CN(C)C(=O)C2CCC2)Oc2cc(C3=CCCC3)ccc2S1(=O)=O	nt	i	i	32.5	nt	i
C[C@H]1CN([C@@H](C)CO)S(=O)(=O)c2ccc(C3=CCCC3)cc2O[C@@H]1CN(C)C(=O)CC1CC1	nt	i	i	70.2	nt	i
C/C=C/c1ccc2c(c1)O[C@@H](CN(C)C(=O)Nc1ccc(F)cc1)[C@@H](C)CN([C@@H](C)CO)S2(=O)=O	nt	i	i	i	nt	i
c1nc(SSc2ncnc3nc[nH]c23)c2[nH]cnc2n1	i	33	i	i	i	i
C/C=C/c1cnc2c(c1)C(=O)N([C@H](C)CO)C[C@H](C)[C@H](CN(C)S(=O)(=O)c1ccccc1)O2	nt	i	i	79	nt	i
C[C@@H]1CCCCO[C@H](CN(C)Cc2ccc(Cl)c(Cl)c2)[C@H](C)CN([C@@H](C)CO)C(=O)c2cc(NC(=O)c3ccccc3)ccc2O1	nt	i	i	82	nt	i
Cc1noc(C)c1S(=O)(=O)N(C)C[C@@H]1OCCCC[C@@H](C)Oc2ccc(NC(=O)Cc3ccccc3)cc2C(=O)N([C@@H](C)CO)C[C@@H]1C	nt	i	i	52	nt	i
O=C(N[C@@H]1CC[C@H](CCn2cc(-c3ccccc3)nn2)O[C@H]1CO)c1ccccc1F	nt	i	i	i	nt	i
CC[C@@H]1C=C(C(=O)O)[C@H](c2ccc3c(c2)OCO3)N1S(=O)(=O)c1ccc(C)cc1	i	i	?	i	i	i
CN1C(c2ccccc2)CCOS1(=O)=O (centres undefined)	i	i	i	47	i	nt
C[C@@H]1CN([C@@H](C)CO)C(=O)c2cc(NC(=O)Nc3ccc(F)cc3)ccc2O[C@@H](C)CCCCO[C@@H]1CN(C)Cc1ccccc1	nt	i	i	i	nt	i
SMILES	CAL PDZ FP-1	ERAP1 HTS inh	S100A4 inh HTS	DENV2 CPE	CAL PDZ FP-2	SIRT5 block
CCOc1[nH]n(-c2ccccc2)c(=O)c1C=Nc1ccc(C)cc1	i	i	i	i	i	18
Cc1ccccc1NC(=O)c1nc(S(C)(=O)=O)ncc1Cl	i	i	i	i	85.8	i
C/C=C/c1ccc(C2[C@H]3CNC[C@@H]2N3Cc2nccs2)cc1 (some centres undefined)	nt	i	i	39!	nt	i
C[C@@H]1CN([C@@H](C)CO)C(=O)c2c(c3ccccc3n2C)-c2ccccc2CO[C@H]1CN(C)C(=O)Nc1ccccc1	nt	i	i	i	nt	i
CCOC(=O)CN1CC23C=CC(O2)C(C(=O)NCCc2ccccc2)C3C1=O (centres undefined)	i	i	i	22	nt	nt
C[C@H](CO)N1C[C@H](C)[C@@H](CN(C)Cc2ccc(C(=O)O)cc2)Oc2c(NC(=O)Nc3ccccc3)cccc2C1=O	nt	i	i	30	nt	i
COc1ccc(OC)c(NC(=O)[C@H]2CC=CC[C@H]2C(=O)O)c1	i	nt	nt	nt	nt	nt
COc1ccc(S(=O)(=O)N(C)C[C@H]2OCCCC[C@H](C)Oc3ccc(NC(=O)Nc4c(C)noc4C)cc3C(=O)N([C@@H](C)CO)C[C@H]2C)cc1	nt	i	i	i	nt	i
CN(CC(=O)Nc1ccccc1C(F)(F)F)C(=O)CSc1nnc(-c2ccncc2)n1C	i	35	i	i	nt	i
O=C(C[C@H]1CC[C@@H]2[C@H](COC[C@@H](O)CN2Cc2ccc3c(c2)OCO3)O1)Nc1ccc(-c2ccccc2)cc1	nt	i	i	i	nt	i
C[C@H](CO)N1C[C@H](C)[C@@H](CN(C)C(=O)NC2CCCCC2)Oc2c(NC(=O)Nc3ccc(C(F)(F)F)cc3)cccc2C1=O	i	i	i	29!	i	i
COCC#Cc1ccc([C@@H]2[C@@H](CO)N3CCCCN(S(=O)(=O)c4ccccc4F)C[C@@H]23)cc1	nt	i	i	21	nt	i
O=C(NCc1ccccc1F)[C@@H]1N[C@@H]2c3ccc(-c4ccccc4F)c(=O)n3C[C@@H]2[C@H]1CO	nt	i	i	i	nt	i
